According to ChEMBL document CHEMBL3867455, “Accelerating the discovery of antibacterial compounds using pathway-directed whole cell screening” (Bioorg Med Chem, 2016):
Positions count from the first letter of the chain named. In brackets after ≈: the same amount, converted by molar mass. Activity calls are given as the source filed them. The rule behind the calls is not given here.

Legend:
[1] = system: T1, Teichoic acid D-alanyltransferase (Staphylococcus aureus), Q53662 [S175T]; experiment: Inhibition of DltB S175T mutant in Staphylococcus aureus Newman up to 32 ug/ml after 16 to 18 hrs by spectrophotometric analysis; details: Staphylococcus aureus subsp. aureus str. Newman
T1 sequence (whole entry): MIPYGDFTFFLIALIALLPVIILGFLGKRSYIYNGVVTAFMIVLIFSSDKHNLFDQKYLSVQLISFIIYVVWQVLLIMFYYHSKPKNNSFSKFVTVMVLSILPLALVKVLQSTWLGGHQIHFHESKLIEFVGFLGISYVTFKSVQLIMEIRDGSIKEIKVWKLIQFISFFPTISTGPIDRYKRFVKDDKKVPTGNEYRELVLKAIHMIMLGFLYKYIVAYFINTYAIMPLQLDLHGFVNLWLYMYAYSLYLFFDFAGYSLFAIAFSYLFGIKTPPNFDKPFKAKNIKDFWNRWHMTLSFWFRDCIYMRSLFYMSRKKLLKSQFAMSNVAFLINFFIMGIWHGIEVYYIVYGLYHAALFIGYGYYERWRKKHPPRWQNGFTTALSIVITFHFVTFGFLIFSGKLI

[2] = system: T2, Teichoic acid D-alanyltransferase (Staphylococcus aureus), Q53662 [A355E]; experiment: Inhibition of DltB A355E mutant in Staphylococcus aureus Newman up to 32 ug/ml after 16 to 18 hrs by spectrophotometric analysis; details: Staphylococcus aureus subsp. aureus str. Newman
T2 sequence (whole entry): T1 sequence (whole entry) with T175S, A355E
Method in brief: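 Broth-dilution MIC. Overnight cultures of the parent and the resistant mutants (selected in the […] background) were diluted 1:100 and grown in TSB at 30°C to OD600 ~1. They were then normalized to OD600 1 and diluted 1:1000. Compound series were made in DMSO, with 3 µL added to 147 µL of culture for a final 0–32 µg/mL. Plates were held 16–18 h at 30°C and OD600 was read.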

Staphylococcus aureus [3] = experiment: Antibacterial activity against wild type Staphylococcus aureus Newman at 5 ug/ml after 16 to 18 hrs; format: functional
Method in brief: (§1)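 S. aureus overnight cultures (Newman WT, Newman ΔtarO, SEJ1 ΔltaS, RN4220 ΔypfP) diluted 1:100 in TSB and grown to OD600 ~1. Cultures were normalized to OD600 1 and diluted 1:1000. A DMSO compound dilution series was added to give final 0–32 µg/mL. Plates were incubated at 30°C for 16–18 h, then growth was read as OD600.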

[4] = system: Staphylococcus aureus subsp. aureus str. Newman; experiment: Inhibition of DltB in Taro deficient Staphylococcus aureus Newman at 5 ug/ml after 16 to 18 hrs; method in brief: as §1
Staphylococcus aureus [5] = experiment: Inhibition of DltB in ltaS-deficient Staphylococcus aureus SEJ1 at 5 ug/ml after 16 to 18 hrs; method in brief: as §1
[6] = system: Staphylococcus aureus subsp. aureus RN4220; experiment: Inhibition of DltB in ypfP-deficient Staphylococcus aureus RN4220 at 5 ug/ml after 16 to 18 hrs; method in brief: as §1
[7] = system: Staphylococcus aureus subsp. aureus USA300; experiment: Inhibition of DltB tn::1050 mutant in Staphylococcus aureus USA300 JE2 at 5 ug/ml after 16 to 18 hrs
[8] = system: Staphylococcus aureus subsp. aureus str. Newman; experiment: Inhibition of DltB in Taro-deficient Staphylococcus aureus Newman at 1 ug/ml after 16 to 18 hrs; method in brief: as §1
Staphylococcus aureus [9] = experiment: Inhibition of DltB in ltaS-deficient Staphylococcus aureus SEJ1 at 1 ug/ml after 16 to 18 hrs; method in brief: as §1
[10] = system: Staphylococcus aureus subsp. aureus RN4220; experiment: Inhibition of DltB in ypfP-deficient Staphylococcus aureus RN4220 at 1 ug/ml after 16 to 18 hrs; method in brief: as §1
[11] = system: Staphylococcus aureus subsp. aureus USA300; experiment: Inhibition of DltB tn::1050 mutant in Staphylococcus aureus USA300 JE2 at 1 ug/ml after 16 to 18 hrs
[12] = system: Staphylococcus aureus subsp. aureus str. Newman; experiment: Inhibition of DltB in Staphylococcus aureus Newman assessed as suppression of 14C-D-Ala incorporation into LTA up to 16 ug/ml preincubated for 30 mins followed by 14C-D-Ala addition after 30 mins by PAGE autoradiography
Method in brief: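 S. aureus Newman overnight culture diluted 1:100 and grown in TSB at 30°C to OD600 0.6. Cells were resuspended in 0.25X TSB pH 6.0 with 200 µg/mL D-cycloserine and compound at 0–16 µg/mL (eight levels), then held 30 min at 30°C, 300 rpm. Cells were then resuspended in the same buffer with compound plus 14C-D-Ala for a further 30 min. Lysates were boiled in SDS buffer and run on 4–20% Tris-glycine PAGE, then autoradiographed for labelled LTA.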

[13] = Cytotoxicity against African green monkey Vero cells assessed cell viability at 10 uM relative to control; format: toxicity, cell-based; details: chlorocebus sabaeus, read-out: Activity
[14] = Cytotoxicity against African green monkey Vero cells assessed cell viability at 5 uM relative to control; format: toxicity, cell-based; details: chlorocebus sabaeus, read-out: Activity
[15] = Cytotoxicity against African green monkey Vero cells assessed cell viability at 2.5 uM relative to control; format: toxicity, cell-based; details: chlorocebus sabaeus, read-out: Activity
[16] = Cytotoxicity against African green monkey Vero cells assessed cell viability at 1.3 uM relative to control; format: toxicity, cell-based; details: chlorocebus sabaeus, read-out: Activity

For COc1cc(NS(C)(=O)=O)ccc1Nc1c2ccccc2nc2ccccc12, the MIC [1] was over 32 µg/mL, the MIC [2] was 2 µg/mL (≈ 5.08 µM) and the Activity (Staphylococcus aureus [3]) was “Active”. The inhibition [4] was “Active”, the inhibition (Staphylococcus aureus [5]) was “Active” and the inhibition [6] was “Active”. For the same compound, the inhibition [7] was “Active”.
With COc1ccc(-c2csc(NC(=O)/C=C/c3cccs3)n2)c(OC)c1 the inhibition [8] was “Active”, the inhibition (Staphylococcus aureus [9]) was “Active” and the inhibition [10] was “Active”. The inhibition [11] was “Active”, the MIC [1] was 0.5 µg/mL (≈ 1.34 µM) and the MIC [2] was over 32 µg/mL. The inhibition [12] was “Active”, the viability at 10 µM [13] was 106% and the viability at 5 µM [14] was 106%. The viability at 2.5 µM [15] was 106% and the viability at 1.3 µM [16] was 106%.
